Results taken from ChEMBL document CHEMBL3244421, “Antiarrhythmic activity of some N-alkylbispidinebenzamides” (J Med Chem, 1979).

Columns and labels:
[1] = tested on: Mus musculus; test: Ratio of LD50 for CF1 mouse to ED50 for antiarrhythmic activity in CF1 mouse; design: species or system Heart
[2] = tested on: Mus musculus; test: Antiarrhythmic activity in ip dosed CF1 mouse assessed as protection against chloroform-induced ventricular fibrillation; type: functional; settings: CF1, Heart
In short: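 Adult female CF1 mice; protection against ventricular fibrillation provoked by chloroform exposure, used as the first screen of antiarrhythmic activity.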

[3] = Acute toxicity in ip dosed CF1 mouse; type: organism-based; settings: in vivo
[4] = Ratio of ED25 for reduction in force of left atrial contraction in New Zealand rabbit to ED25 for reduction in maximum following frequency in New Zealand rabbit left atrium; design: species or system Oryctolagus cuniculus, Cardiac atrium
[5] = Toxicity in New Zealand rabbit assessed as reduction in force of left atrial contraction; type: tissue-based, Oryctolagus cuniculus, Cardiac atrium
[6] = Antiarrhythmic activity in New Zealand rabbit left atrium assessed as reduction in maximum following frequency (MFF); type: functional, Oryctolagus cuniculus, Cardiac atrium
In short: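 Left atria from male New Zealand white rabbits, mounted in Krebs-Henseleit buffer at 35 °C and aerated with 95% O2-5% CO2. Driven by 10-ms square-wave pulses at five times threshold voltage. Control maximum following frequency (MFF) was determined first, then MFF reduction at 1, 3, 13, 33 and 133 μM. ED25 (concentration reducing MFF to 75% of control) was estimated from dose-response curves.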

| SMILES | Ratio LD50/ED50 [1] | ED50 [2] | LD50 [3] | Ratio [4] | ED25 [5] | ED25 [6] |
| --- | --- | --- | --- | --- | --- | --- |
| COc1cc(C(=O)N2CC3CC(CN(C)C3)C2)cc(OC)c1OC.O=C(O)/C=C/C(=O)O | 3.91 | 137 µmol/kg | 535 µmol/kg |  |  |  |
| CN1CC2CC(C1)CN(C(=O)c1ccc(Cl)cc1)C2.O=C(O)/C=C/C(=O)O | 10.89 | 49 µmol/kg | 535 µmol/kg | 3.64 | 400 µM | 110 µM |
| CCCCN1CC2CC(C1)CN(C(=O)c1ccc(Cl)cc1)C2.O=C(O)/C=C/C(=O)O | 3.45 | 134 µmol/kg | 463 µmol/kg |  |  |  |
| CCCCN1CC2CC(C1)CN(C(=O)c1ccc(Cl)c(Cl)c1)C2.O=C(O)/C=C/C(=O)O | 2.71 | 223 µmol/kg | 605 µmol/kg |  |  |  |
| CCCCN1CC2CC(C1)CN(C(=O)c1ccc(OC)cc1)C2.O=C(O)/C=C/C(=O)O | 4.6 | 106 µmol/kg | 488 µmol/kg |  |  |  |
| COc1ccc(C(=O)N2CC3CC(CN(C)C3)C2)cc1.O=C(O)/C=C/C(=O)O | 5.93 | 78 µmol/kg | 463 µmol/kg |  | > 400 µM | 500 µM |
| CN1CC2CC(C1)CN(C(=O)c1ccc(Cl)c(Cl)c1)C2.O=C(O)/C=C/C(=O)O | 1.05 | 470 µmol/kg | 492 µmol/kg |  |  |  |
| CC(C)N(CCC(C(N)=O)(c1ccccc1)c1ccccn1)C(C)C (stereo not given) [DISOPYRAMIDE] | 5.77 | 90 µmol/kg | 517 µmol/kg | 3.11 | 56 µM | 18 µM |
| CN1CC2CC(C1)CN(C(=O)c1ccccc1)C2.O=C(O)/C=C/C(=O)O | 7.29 | 85 µmol/kg | 621 µmol/kg |  | > 400 µM | 400 µM |
| CCCCN1CC2CC(C1)CN(C(=O)c1ccccc1)C2.Cl | 2.07 | 242 µmol/kg | 500 µmol/kg |  |  |  |
